Laboratory results: ChEMBL document CHEMBL1914326, “Synthesis and anticonvulsant properties of new acetamide derivatives of phthalimide, and its saturated cyclohexane and norbornene analogs” (Eur J Med Chem, 2011)
Activity calls are given as the source filed them. The calls are words filed in the database; no cut-off is given here.

Columns and labels:
Mus musculus [1] = assay: Anticonvulsant activity in CF1 albino mouse assessed as protection against subcutaneous pentylenetetrazole-induced seizures at 300 mg/kg, ip after 4 hrs; format: functional, organism-based; parameters: dose 300 mg/kg
Method in brief: (§1)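 Male CF-1 mice in groups of eight were dosed i.p. at 30, 100 or 300 mg/kg in 0.5% methylcellulose/water. At 0.5 and 4 h, pentylenetetrazole 85 mg/kg (CD97 dose) was given s.c. This dose produces clonic seizures lasting at least 5 s. The minimum protective dose was recorded, with a top dose of 300 mg/kg.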

Mus musculus [2] = assay: Anticonvulsant activity in CF1 albino mouse assessed as protection against subcutaneous pentylenetetrazole-induced seizures at 300 mg/kg, ip after 0.5 hrs; format: functional, organism-based; parameters: dose 300 mg/kg; method in brief: as §1
Mus musculus [3] = assay: Neurotoxicity in CF1 albino mouse assessed as unable to grasp rotarod at 300 mg/kg, ip after 4 hrs by rotarod test; format: toxicity, organism-based; parameters: dose 300 mg/kg, route intraperitoneal; conditions: in vivo
Method in brief: (§2)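 Acute neurotoxicity was scored on the minimal motor impairment rotorod test in male CF-1 mice. Animals in groups of eight were dosed i.p. at 30, 100 or 300 mg/kg in 0.5% methylcellulose/water and examined at 0.5 and 4 h. Untreated controls keep their balance on the rod for a prolonged time. The minimum dose causing impairment was recorded.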

Mus musculus [4] = assay: Anticonvulsant activity in ip dosed CF1 albino mouse assessed as protection against maximal electroshock after 4 hrs; format: functional; conditions: read-out: MED
Method in brief: (§3)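 Male albino CF-1 mice in groups of eight received i.p. doses of 30, 100 and 300 mg/kg, suspended in 0.5% methylcellulose/water. Maximal electroshock seizures were tested at 0.5 and 4 h, with one additional 0.25 h reading at 100 mg/kg. The minimum dose giving protection was recorded. A dash means no activity at 300 mg/kg.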

Mus musculus [5] = assay: Neurotoxicity in ip dosed CF1 albino mouse assessed as minimum dose required to cause motor impairment after 0.5 hrs by rotarod test; format: toxicity, organism-based; conditions: in vivo; method in brief: as §2
Mus musculus [6] = assay: Anticonvulsant activity in ip dosed CF1 albino mouse assessed as protection against maximal electroshock after 0.5 hrs; format: functional; conditions: read-out: MED; method in brief: as §3
Mus musculus [7] = assay: Anticonvulsant activity in ip dosed CF1 albino mouse assessed as protection against subcutaneous pentylenetetrazole-induced after 0.5 hrs; format: functional; conditions: read-out: MED; method in brief: as §1
Mus musculus [8] = assay: Anticonvulsant activity in ip dosed CF1 albino mouse assessed as protection against subcutaneous pentylenetetrazole-induced after 4 hrs; format: functional; conditions: read-out: MED; method in brief: as §1
Mus musculus [9] = assay: Neurotoxicity in ip dosed CF1 albino mouse assessed as minimum dose required to cause motor impairment after 4 hrs by rotarod test; format: toxicity, organism-based; conditions: in vivo; method in brief: as §2
Mus musculus [10] = assay: Neurotoxicity in CF1 albino mouse assessed as unable to grasp rotarod at 300 mg/kg, ip after 0.5 hrs by rotarod test; format: toxicity, organism-based; parameters: dose 300 mg/kg, route intraperitoneal; conditions: in vivo; method in brief: as §2
Rattus norvegicus [11] = assay: Anticonvulsant activity in Sprague-Dawley albino rat assessed as protection against maximal electroshock at 30 mg/kg, po after 2 hrs; format: functional
Method in brief: (§4)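 Male Sprague-Dawley rats in groups of four received 30 mg/kg p.o. as a suspension in 0.5% methylcellulose/water. Maximal electroshock seizure protection was scored at 0.25, 0.5, 1, 2 and 4 h and reported as rats protected/rats tested.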

Rattus norvegicus [12] = assay: Neurotoxicity in Sprague-Dawley albino rat assessed as motor impairment at 30 mg/kg, po by rotarod test; format: toxicity, organism-based; parameters: dose 30 mg/kg, route oral; conditions: in vivo
Method in brief: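 Male Sprague-Dawley rats in groups of four were given 30 mg/kg orally in 0.5% methylcellulose/water. Motor impairment was then assessed on the standardized minimal motor impairment rotorod test.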

Rattus norvegicus [13] = assay: Anticonvulsant activity in Sprague-Dawley albino rat assessed as protection against maximal electroshock at 30 mg/kg, po after 4 hrs; format: functional; method in brief: as §4
Rattus norvegicus [14] = assay: Anticonvulsant activity in Sprague-Dawley albino rat assessed as protection against maximal electroshock at 30 mg/kg, po after 0.5 hrs; format: functional; method in brief: as §4
Rattus norvegicus [15] = assay: Anticonvulsant activity in Sprague-Dawley albino rat assessed as protection against maximal electroshock at 30 mg/kg, po after 1 hr; format: functional; method in brief: as §4
Rattus norvegicus [16] = assay: Anticonvulsant activity in Sprague-Dawley albino rat assessed as protection against maximal electroshock at 30 mg/kg, po after 0.25 hrs; format: functional; method in brief: as §4
Mus musculus [17] = assay: Neurotoxicity in CF1 albino mouse assessed as motor impairment at 300 mg/kg, ip after 4 hrs by rotarod test; format: toxicity, organism-based; parameters: dose 300 mg/kg, route intraperitoneal; conditions: in vivo; method in brief: as §2
Mus musculus [18] = assay: Anticonvulsant activity in CF1 albino mouse assessed as protection against maximal electroshock at 300 mg/kg, ip after 0.5 hrs; format: functional, organism-based; parameters: dose 300 mg/kg; method in brief: as §3
Mus musculus [19] = assay: Neurotoxicity in CF1 albino mouse assessed as motor impairment at 300 mg/kg, ip after 0.5 hrs by rotarod test; format: toxicity, organism-based; parameters: dose 300 mg/kg, route intraperitoneal; conditions: in vivo; method in brief: as §2
Mus musculus [20] = assay: Anticonvulsant activity in CF1 albino mouse assessed as protection against maximal electroshock at 300 mg/kg, ip after 4 hrs; format: functional, organism-based; parameters: dose 300 mg/kg; method in brief: as §3
Mus musculus [21] = assay: Anticonvulsant activity in CF1 albino mouse assessed as protection against maximal electroshock at 100 mg/kg, ip after 0.25 hrs; format: functional, organism-based; parameters: dose 100 mg/kg; method in brief: as §3
Mus musculus [22] = assay: Neurotoxicity in ip dosed CF1 albino mouse assessed as minimum dose required to cause tremors after 0.5 hrs by rotarod test; format: toxicity, organism-based; conditions: in vivo
Rattus norvegicus [23] = assay: Anticonvulsant activity in po dosed rat assessed as protection against maximal electroshock; format: functional

Row | SMILES | Activity (Mus musculus [1]) | Activity (Mus musculus [2]) | minimal effective dose (Mus musculus [4]) | MTC (Mus musculus [5]) | minimal effective dose (Mus musculus [6]) | Activity (Mus musculus [17]) | Activity (Mus musculus [18]) | Activity (Mus musculus [19]) | Activity (Mus musculus [20]) | also measured
1 | O=C(CN1C(=O)C2C3C=CC(C3)C2C1=O)N1CCN(c2ccc(F)cc2)CC1 (stereo not given) | inactive | inactive | 100 mg/kg | 300 mg/kg | 100 mg/kg | – | – | – | – | Activity (Mus musculus [3]): Toxic
2 | NC(=O)N1c2ccccc2C=Cc2ccccc21 [CARBAMAZEPINE] | – | – | 100 mg/kg | 100 mg/kg | 30 mg/kg | – | – | – | – | minimal effective dose (Mus musculus [7]): 100 mg/kg; minimal effective dose (Mus musculus [8]): 300 mg/kg; MTC (Mus musculus [9]): 300 mg/kg
3 | O=C(CN1C(=O)c2ccccc2C1=O)N1CCOCC1 | inactive | inactive | 100 mg/kg | – | 100 mg/kg | – | – | – | – | Activity (Mus musculus [3]): Toxic; Activity (Mus musculus [10]): Toxic
4 | O=C(CN1C(=O)c2ccccc2C1=O)N1CCN(c2ccc(F)cc2)CC1 | – | – | 100 mg/kg | 300 mg/kg | 30 mg/kg | – | – | – | – | Activity (Rattus norvegicus [11]): 100%; minimal effective dose (Mus musculus [7]): 300 mg/kg; Activity (Rattus norvegicus [12]): Non-toxic; minimal effective dose (Mus musculus [8]): 300 mg/kg; Activity (Rattus norvegicus [13]): 100%; Activity (Rattus norvegicus [14]): 50%; MTC (Mus musculus [9]): 300 mg/kg; Activity (Rattus norvegicus [15]): 50%; Activity (Rattus norvegicus [16]): 25%
5 | O=C(CN1C(=O)c2ccccc2C1=O)N1CCN(c2cccc(Cl)c2Cl)CC1 | inactive | inactive | 100 mg/kg | – | – | Non-toxic | inactive | Non-toxic | – | –
6 | O=C(CN1C(=O)c2ccccc2C1=O)N1CCN(c2ccccc2F)CC1 | inactive | – | – | – | 300 mg/kg | Non-toxic | – | Non-toxic | inactive | minimal effective dose (Mus musculus [7]): 300 mg/kg
7 | O=C(CN1C(=O)c2ccccc2C1=O)N1CCN(c2ccc(Cl)cc2)CC1 | inactive | inactive | 100 mg/kg | – | 100 mg/kg | Non-toxic | – | Non-toxic | – | Activity (Rattus norvegicus [11]): 0%; Activity (Rattus norvegicus [12]): Non-toxic; Activity (Rattus norvegicus [13]): 50%; Activity (Rattus norvegicus [14]): 0%; Activity (Rattus norvegicus [15]): 0%; Activity (Rattus norvegicus [16]): 0%
8 | O=C(CN1C(=O)C2CCCCC2C1=O)N1CCN(Cc2ccccc2)CC1 (stereo not given) | inactive | inactive | – | 300 mg/kg | – | Non-toxic | inactive | – | inactive | –
9 | O=C(CN1C(=O)C2CCCCC2C1=O)N1CCOCC1 (stereo not given) | – | inactive | – | 300 mg/kg | – | Non-toxic | inactive | – | inactive | minimal effective dose (Mus musculus [8]): 300 mg/kg
10 | O=C(CN1C(=O)C2CCCCC2C1=O)N1CCN(c2ccc(F)cc2)CC1 (stereo not given) | inactive | inactive | 300 mg/kg | – | 300 mg/kg | Non-toxic | – | Non-toxic | – | Activity (Rattus norvegicus [11]): 0%; Activity (Rattus norvegicus [12]): Non-toxic; Activity (Mus musculus [21]): Active; Activity (Rattus norvegicus [13]): 0%; Activity (Rattus norvegicus [14]): 50%; Activity (Rattus norvegicus [15]): 25%; Activity (Rattus norvegicus [16]): 0%
11 | O=C1NC(=O)C(c2ccccc2)(c2ccccc2)N1 [PHENYTOIN] | inactive | inactive | 30 mg/kg | 100 mg/kg | 30 mg/kg | – | – | – | – | Activity (Rattus norvegicus [11]): 75%; Activity (Rattus norvegicus [12]): Non-toxic; Activity (Rattus norvegicus [13]): 75%; Activity (Rattus norvegicus [14]): 100%; MTC (Mus musculus [9]): 100 mg/kg; Activity (Rattus norvegicus [15]): 75%; Activity (Rattus norvegicus [16]): 25%
12 | CCC1(C)CC(=O)NC1=O (stereo not given) [ETHOSUXIMIDE] | – | – | – | – | – | Non-toxic | inactive | Non-toxic | inactive | minimal effective dose (Mus musculus [7]): 100 mg/kg; minimal effective dose (Mus musculus [8]): 300 mg/kg
13 | O=C(CN1C(=O)C2CCCCC2C1=O)N1CCN(c2cccc(Cl)c2Cl)CC1 (stereo not given) | inactive | inactive | – | – | – | Non-toxic | inactive | – | inactive | Activity (Mus musculus [22]): Toxic
14 | O=C1CC2(CCc3ccccc3C2)C(=O)N1CN1CCN(c2cccc(C(F)(F)F)c2)CC1 (stereo not given) | – | – | – | – | – | – | – | – | – | ED50 (Rattus norvegicus [23]): 9 mg/kg
15 | Nc1ccc(N2C(=O)c3ccccc3C2=O)c(Cl)c1 | – | – | – | – | – | – | – | – | – | ED50 (Rattus norvegicus [23]): 5.7 mg/kg
